Experimental data reported in ChEMBL document CHEMBL1151705, “Novel azalides derived from 16-membered macrolides. Part II: Isolation of the linear 9-formylcarboxylic acid and its sequential macrocyclization with an amino alcohol or an azidoamine” (2008).
≈ marks a conversion by molar mass, not a printed value.

Assays:
Streptococcus pneumoniae [1] = assay: Antimicrobial activity against drug-susceptible Streptococcus pneumoniae 2 after 20 hrs by agar dilution method; assay type: functional
How it was run: (§1)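 Streptococci, H. influenzae and M. catarrhalis were precultured on blood agar plates. Suspensions of about 10⁶ CFU/ml were inoculated onto sensitivity disk agar supplemented with 5% horse blood and incubated at 37 °C for 20 h. MIC was read as the lowest drug concentration with no visible growth.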

Streptococcus pyogenes [2] = assay: Antimicrobial activity against drug-susceptible Streptococcus pyogenes 1 after 20 hrs by agar dilution method; assay type: functional; how it was run: as §1
Staphylococcus aureus [3] = assay: Antimicrobial activity against Staphylococcus aureus 5 expressing inducible ermB after 20 hrs by agar dilution method; assay type: functional
How it was run: (§2)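 Agar dilution MIC. S. aureus seed culture was grown in sensitivity test broth. Cell suspension (about 10⁶ CFU/ml) was inoculated onto sensitivity disk agar with 5% horse blood and incubated at 37 °C for 20 h. MIC was the lowest drug concentration that prevented visible growth.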

Streptococcus pneumoniae [4] = assay: Antimicrobial activity against Streptococcus pneumoniae 4 constitutively expressing ermB after 20 hrs by agar dilution method; assay type: functional; settings: Streptococcus pneumoniae, 20 h; read-out: MIC; how it was run: as §1
Haemophilus influenzae [5] = assay: Antimicrobial activity against drug-susceptible Haemophilus influenzae 2 after 20 hrs by agar dilution method; assay type: functional; settings: Haemophilus influenzae, 20 h; read-out: MIC; how it was run: as §1
Staphylococcus aureus [6] = assay: Antimicrobial activity against drug-susceptible Staphylococcus aureus 3 after 20 hrs by agar dilution method; assay type: functional; how it was run: as §2
Haemophilus influenzae [7] = assay: Antimicrobial activity against drug-susceptible Haemophilus influenzae 3 after 20 hrs by agar dilution method; assay type: functional; how it was run: as §1
Streptococcus pneumoniae [8] = assay: Antimicrobial activity against Streptococcus pneumoniae 9 expressing mefA after 20 hrs by agar dilution method; assay type: functional; how it was run: as §1
Moraxella catarrhalis [9] = assay: Antimicrobial activity against drug-susceptible Moraxella catarrhalis 2 after 20 hrs by agar dilution method; assay type: functional; how it was run: as §1
Streptococcus pneumoniae [10] = assay: Antimicrobial activity against Streptococcus pneumoniae 10 expressing mefA after 20 hrs by agar dilution method; assay type: functional; how it was run: as §1
Moraxella catarrhalis [11] = assay: Antimicrobial activity against drug-susceptible Moraxella catarrhalis 1 after 20 hrs by agar dilution method; assay type: functional; how it was run: as §1
Streptococcus pneumoniae [12] = assay: Antimicrobial activity against drug-susceptible Streptococcus pneumoniae 3 after 20 hrs by agar dilution method; assay type: functional; how it was run: as §1
Staphylococcus aureus [13] = assay: Antimicrobial activity against Staphylococcus aureus 4 constitutively expressing ermA after 20 hrs by agar dilution method; assay type: functional; how it was run: as §2
Haemophilus influenzae [14] = assay: Antimicrobial activity against drug-susceptible Haemophilus influenzae 4 after 20 hrs by agar dilution method; assay type: functional; how it was run: as §1
Staphylococcus aureus [15] = assay: Antimicrobial activity against Staphylococcus aureus 6 expressing inducible ermC after 20 hrs by agar dilution method
Streptococcus pyogenes [16] = assay: Antimicrobial activity against Streptococcus pyogenes 3 expressing mefA after 20 hrs by agar dilution method; assay type: functional; how it was run: as §1
Streptococcus pneumoniae [17] = assay: Antimicrobial activity against Streptococcus pneumoniae 7 expressing inducible ermB after 20 hrs by agar dilution method; assay type: functional; how it was run: as §1
Staphylococcus aureus [18] = assay: Antimicrobial activity against drug-susceptible Staphylococcus aureus 209P JC-1 after 20 hrs by agar dilution method; assay type: functional; how it was run: as §2
Streptococcus pneumoniae [19] = assay: Antimicrobial activity against drug-susceptible Streptococcus pneumoniae DP1 Type1 after 20 hrs by agar dilution method; assay type: functional; how it was run: as §1
Staphylococcus aureus [20] = assay: Antimicrobial activity against drug-susceptible Staphylococcus aureus 2 after 20 hrs by agar dilution method; assay type: functional; how it was run: as §2
Streptococcus pyogenes [21] = assay: Antimicrobial activity against Streptococcus pyogenes 2 constitutively expressing ermB after 20 hrs by agar dilution method; assay type: functional; how it was run: as §1
Streptococcus pneumoniae [22] = assay: Antimicrobial activity against Streptococcus pneumoniae 5 constitutively expressing ermB/mefA after 20 hrs by agar dilution method; assay type: functional; settings: Streptococcus pneumoniae, 20 h; read-out: MIC; how it was run: as §1
Haemophilus influenzae [23] = assay: Antimicrobial activity against drug-susceptible Haemophilus influenzae 1 after 20 hrs by agar dilution method; assay type: functional; settings: Haemophilus influenzae, 20 h; read-out: MIC; how it was run: as §1
Streptococcus pneumoniae [24] = assay: Antimicrobial activity against Streptococcus pneumoniae 6 constitutively expressing ermB after 20 hrs by agar dilution method; assay type: functional; settings: Streptococcus pneumoniae, 20 h; read-out: MIC; how it was run: as §1
Streptococcus pneumoniae [25] = assay: Antimicrobial activity against Streptococcus pneumoniae 8 expressing inducible ermB after 20 hrs by agar dilution method; assay type: functional; how it was run: as §1
[26] = Streptococcus pneumoniae, 20 h, read-out: MIC
[27] = Streptococcus pyogenes, 20 h, read-out: MIC
[28] = Haemophilus influenzae, 20 h, read-out: MIC

Row | MIC (Streptococcus pneumoniae [1]; [26]) [µg/mL] | MIC (Streptococcus pyogenes [2]; [27]) [µg/mL] | MIC (Staphylococcus aureus [3]) [µg/mL] | MIC (Streptococcus pneumoniae [4]) [µg/mL] | MIC (Haemophilus influenzae [5]) [µg/mL] | MIC (Haemophilus influenzae [7]; [28]) [µg/mL] | MIC (Streptococcus pneumoniae [8]; [26]) [µg/mL] | MIC (Streptococcus pneumoniae [10]; [26]) [µg/mL] | MIC (Moraxella catarrhalis [11]) [µg/mL] | MIC (Staphylococcus aureus [13]) [µg/mL] | MIC (Haemophilus influenzae [14]; [28]) [µg/mL] | MIC (Staphylococcus aureus [15]) [µg/mL] | MIC (Streptococcus pyogenes [16]; [27]) [µg/mL] | MIC (Staphylococcus aureus [18]) [µg/mL] | MIC (Streptococcus pneumoniae [19]) [µg/mL] | MIC (Staphylococcus aureus [20]) [µg/mL] | MIC (Streptococcus pyogenes [21]) [µg/mL] | MIC (Streptococcus pneumoniae [22]) [µg/mL] | MIC (Haemophilus influenzae [23]) [µg/mL] | MIC (Streptococcus pneumoniae [24]) [µg/mL] | Compound | other results
1 | 0.13 | 0.25 | 0.5 | > 128 | 1 | 8 | 0.13 | 0.13 | 1 | > 128 | 8 | 0.5 | 1 | 0.5 | 0.03 | 1 | > 128 | > 128 | 32 | > 128 | CCOC(=O)[C@H]1[C@H](C)O[C@@H](O[C@H]2[C@H](N(C)C)[C@@H](O)[C@H](O[C@H]3[C@@H](CC=O)C[C@@H](C)[C@@H](O)CN(C)CCC(/C=C/Cc4ccnc5ccccc45)NC(=O)C[C@@H](OC(=O)CC)[C@@H]3OC)O[C@@H]2C)C[C@@]1(C)O (mixture of isomers) | MIC (Staphylococcus aureus [6]; Staphylococcus aureus, 20 h, read-out: MIC): 0.5 µg/mL; MIC (Moraxella catarrhalis [9]; Moraxella catarrhalis, 20 h, read-out: MIC): 2 µg/mL; MIC (Streptococcus pneumoniae [12]): 0.06 µg/mL; MIC (Streptococcus pneumoniae [17]): 8 µg/mL; MIC (Streptococcus pneumoniae [25]): 8 µg/mL
2 | – | – | 0.25 (≈ 0.253 µM) | > 128 | – | – | – | – | 2 (≈ 2.03 µM) | > 128 | – | 0.5 (≈ 0.507 µM) | – | 0.25 (≈ 0.253 µM) | 0.03 (≈ 0.0304 µM) | 1 (≈ 1.01 µM) | > 128 | > 128 | 64 (≈ 64.9 µM) | > 128 | CCOC(=O)[C@H]1[C@H](C)O[C@@H](O[C@H]2[C@H](N(C)C)[C@@H](O)[C@H](O[C@H]3[C@@H](CC=O)C[C@@H](C)[C@@H](O)CN(C)CC(/C=C\Cc4ccnc5ccccc45)CCOC(=O)C[C@@H](OC(=O)CC)[C@@H]3OC)O[C@@H]2C)C[C@@]1(C)O (stereo in doubt; form 1) | MIC (Streptococcus pneumoniae [1]): 0.06 µg/mL (≈ 0.0608 µM); MIC (Streptococcus pyogenes [2]): 0.13 µg/mL (≈ 0.132 µM); MIC (Staphylococcus aureus [6]): 0.25 µg/mL (≈ 0.253 µM); MIC (Haemophilus influenzae [7]): 16 µg/mL (≈ 16.2 µM); MIC (Streptococcus pneumoniae [8]): 0.06 µg/mL (≈ 0.0608 µM); MIC (Moraxella catarrhalis [9]): 2 µg/mL (≈ 2.03 µM); MIC (Streptococcus pneumoniae [10]): 0.06 µg/mL (≈ 0.0608 µM); MIC (Streptococcus pneumoniae [12]): 0.06 µg/mL (≈ 0.0608 µM); MIC (Haemophilus influenzae [14]): 16 µg/mL (≈ 16.2 µM); MIC (Streptococcus pyogenes [16]): 0.5 µg/mL (≈ 0.507 µM); MIC (Streptococcus pneumoniae [17]): 8 µg/mL (≈ 8.11 µM); MIC (Streptococcus pneumoniae [25]): 8 µg/mL (≈ 8.11 µM)
3 | 0.13 (≈ 0.134 µM) | 0.25 (≈ 0.257 µM) | 1 (≈ 1.03 µM) | > 128 | 2 (≈ 2.06 µM) | 8 (≈ 8.22 µM) | 0.13 (≈ 0.134 µM) | 0.13 (≈ 0.134 µM) | 2 (≈ 2.06 µM) | > 128 | 8 (≈ 8.22 µM) | 1 (≈ 1.03 µM) | 2 (≈ 2.06 µM) | 1 (≈ 1.03 µM) | 0.06 (≈ 0.0617 µM) | 1 (≈ 1.03 µM) | > 128 | > 128 | 32 (≈ 32.9 µM) | > 128 | CCOC(=O)[C@H]1[C@H](C)O[C@@H](O[C@H]2[C@H](N(C)C)[C@@H](O)[C@H](O[C@H]3[C@@H](CC=O)C[C@@H](C)[C@@H](O)CN(C)CCC(CCCc4ccnc5ccccc45)NC(=O)C[C@@H](OC(=O)CC)[C@@H]3OC)O[C@@H]2C)C[C@@]1(C)O (stereo in doubt; form 1) | MIC (Staphylococcus aureus [6]): 0.5 µg/mL (≈ 0.514 µM); MIC (Moraxella catarrhalis [9]): 2 µg/mL (≈ 2.06 µM); MIC (Streptococcus pneumoniae [12]; [26]): 0.13 µg/mL (≈ 0.134 µM); MIC (Streptococcus pneumoniae [17]; [26]): 32 µg/mL (≈ 32.9 µM); MIC (Streptococcus pneumoniae [25]; [26]): 32 µg/mL (≈ 32.9 µM)
4 | 0.13 (≈ 0.134 µM) | 0.5 (≈ 0.515 µM) | 0.5 (≈ 0.515 µM) | > 128 | 2 (≈ 2.06 µM) | 16 (≈ 16.5 µM) | 0.25 (≈ 0.257 µM) | 0.25 (≈ 0.257 µM) | 2 (≈ 2.06 µM) | > 128 | 32 (≈ 32.9 µM) | 1 (≈ 1.03 µM) | 2 (≈ 2.06 µM) | 1 (≈ 1.03 µM) | – | 2 (≈ 2.06 µM) | > 128 | > 128 | 64 (≈ 65.9 µM) | > 128 | CCOC(=O)[C@H]1[C@H](C)O[C@@H](O[C@H]2[C@H](N(C)C)[C@@H](O)[C@H](O[C@H]3[C@@H](CC=O)C[C@@H](C)[C@@H](O)CN(C)CCC(C/C=C/c4ccnc5ccccc45)NC(=O)C[C@@H](OC(=O)CC)[C@@H]3OC)O[C@@H]2C)C[C@@]1(C)O (single isomer, unassigned) | MIC (Staphylococcus aureus [6]): 0.5 µg/mL (≈ 0.515 µM); MIC (Moraxella catarrhalis [9]): 1 µg/mL (≈ 1.03 µM); MIC (Streptococcus pneumoniae [12]; [26]): 0.25 µg/mL (≈ 0.257 µM); MIC (Streptococcus pneumoniae [17]; [26]): > 128 µg/mL; MIC (Streptococcus pneumoniae [19]; [26]): 0.13 µg/mL (≈ 0.134 µM); MIC (Streptococcus pneumoniae [25]; [26]): > 128 µg/mL
